The source made the active and inactive calls.
Key:
[1] = test system: HEK293; test: Inhibition of rabbit recombinant Cav2.2/rat recombinant Cavbeta3/Cavalpha2delta-1 expressed in HEK-293 cell assessed as decrease in whole cell Ba2+ current at 500 uM at holding potential of -80 mV up to 3 hrs by whole-cell patch clamp technique; format: cell-based
Summary of the method: (§1)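 HEK-293 cells were transiently co-transfected (lipofection) with CaV subunit cDNAs plus a GFP plasmid. Cells were split at ~10% confluence 2 days later and GFP-positive cells recorded ~4 h after. Cells were preincubated 1–3 h in medium with 500 µM compound (water stock). Whole-cell Ba²⁺ currents were recorded at 22–24 °C with CsCl/EGTA/MgATP pipette solution, pH 7.1, P/4 leak subtraction, normalized to Cm, within 15 min of break-in. Pulses were 140 ms from Vh −80 mV. Student's t-test.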

[2] = organism: Rattus norvegicus; test: Toxicity in Sprague-Dawley rat spinal nerve ligation-induced neuropathic pain model assessed as reduction of stepping at 10 to 300 ug, it; format: organism-based; settings: in vivo, icv_or_intrathecal
[3] = test system: HEK293; test: Inhibition of rabbit recombinant Cav2.2/rat recombinant Cavbeta3/Cavalpha2delta-1 expressed in HEK-293 cell assessed as hyperpolarizing shift in half-inactivation potential at 500 uM after 3 hrs by whole cell patch clamp technique; format: cell-based; settings: in the assay text read “depolarizing” for “hyperpolarizing”
Summary of the method: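 Transiently transfected CaV2.2α1/β3/α2δ-1 HEK-293 cells were treated 3 h with 500 µM in culture medium. Whole-cell recording at 22–24 °C. 2 s prepulses of various amplitudes from Vh −80 mV, then test pulses to +20 mV. Steady-state inactivation was fitted with a Boltzmann equation to give V½ and slope; n = 4–6.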

[4] = organism: Rattus norvegicus; test: Toxicity in Sprague-Dawley rat spinal nerve ligation-induced neuropathic pain model assessed as reduction of corneal and pinna reflexes at 10 to 300 ug, it; format: organism-based, Cornea; settings: in vivo, icv_or_intrathecal
[5] = test system: Rattus norvegicus; test: Anti-allodynic activity in Sprague-Dawley rat spinal nerve ligation-induced neuropathic pain model assessed as reversal of tactile allodynia at 10 to 300 ug administered intrathecally measured after 1 hr by von frey filament based paw withdrawal threshold method; format: functional, organism-based
Summary of the method: (§2)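 Rats 140–160 g, 12/12 h light/dark, food and water ad libitum. Spinal nerve ligation under ketamine/xylazine (45:12 mg/kg i.p.). An intrathecal PE-10 catheter was placed to the lumbar level via the atlantooccipital membrane, followed by 5 d recovery. Rats with motor impairment were excluded. Bolus doses of 10–300 µg/rat were given to allodynic rats, against vehicle. 50% paw withdrawal threshold to von Frey filaments after 30–40 min acclimation on mesh.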

[6] = biological target: Cav1.3/Cav beta3/Cav alpha2delta complex (Rattus norvegicus) (UniProt P54290+P27732+P54287); test: Inhibition of rat recombinant Cav1.3/Cavbeta3/Cavalpha2delta-1 expressed in HEK-293 cell assessed as decrease in current density at 500 uM after 3 hrs by whole-cell patch clamp technique; format: cell-based; settings: HEK293
Summary of the method: (§3)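 Rat CaV1.3α1 (pcDNA6/His) was transiently co-transfected with β3, with or without α2δ-1, plus GFP into HEK-293 cells. Cells were incubated 3 h with 500 µM, then whole-cell Ba²⁺ current–voltage relationships were recorded at 22–24 °C, normalized to membrane capacitance. n = 9 with α2δ-1; n = 5–7 without.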

[7] = organism: Rattus norvegicus; test: Toxicity in Sprague-Dawley rat spinal nerve ligation-induced neuropathic pain model assessed as reduction of righting at 10 to 300 ug, it; format: organism-based; settings: in vivo, icv_or_intrathecal
[8] = test system: HEK293; test: Inhibition of rabbit recombinant Cav2.2/rat recombinant Cavbeta3/Cavalpha2delta-1 expressed in HEK-293 cell assessed as current density at 500 uM at holding potential of -80 mV after 1 to 2 hrs by whole-cell patch clamp technique; format: cell-based; summary of the method: as §1
[9] = test system: HEK293; test: Inhibition of rabbit recombinant Cav2.2/rat recombinant Cavbeta3/Cavalpha2delta-1 expressed in HEK-293 cell assessed as decrease in current density at 500 uM at holding potential of -80 mV after 3 hrs by whole-cell patch clamp technique; format: cell-based; summary of the method: as §1
[10] = biological target: Cav1.3/Cav beta3 complex (Rattus norvegicus) (UniProt P27732+P54287); test: Inhibition of rat recombinant Cav1.3/Cavbeta3 expressed in HEK-293 cell assessed as current density at 500 uM after 3 hrs by whole-cell patch clamp technique; format: cell-based; settings: HEK293; summary of the method: as §3
[11] = test system: HEK293; test: Inhibition of rabbit recombinant Cav2.2/rat recombinant Cavbeta3/Cavalpha2delta-1 expressed in HEK-293 cell assessed as inhibition of channel current at 500 uM by whole-cell patch clamp technique; format: cell-based; summary of the method: as §1
[12] = test system: Rattus norvegicus; test: Anti-allodynic activity in Sprague-Dawley rat spinal nerve ligation-induced neuropathic pain model assessed as tactile allodynia at 10 to 300 ug administered intrathecally measured after 4 hrs by von frey filament based paw withdrawal threshold method; format: functional, organism-based; summary of the method: as §2
[13] = test system: Rattus norvegicus; test: Anti-allodynic activity in Sprague-Dawley rat spinal nerve ligation-induced neuropathic pain model assessed as reversal of tactile allodynia at 10 to 300 ug administered intrathecally measured after 2 hrs by von frey filament based paw withdrawal threshold method; format: functional, organism-based; summary of the method: as §2
[14] = test system: HEK293; test: Inhibition of rabbit recombinant Cav2.2/rat recombinant Cavbeta3 expressed in HEK-293 cell assessed as current density at 500 uM after 3 hrs by whole-cell patch clamp technique; format: cell-based; summary of the method: as §1
[15] = test system: HEK293; test: Inhibition of rabbit recombinant Cav2.2/rat recombinant Cavbeta3/Cavalpha2delta-1 expressed in HEK-293 cell assessed as decrease in inward current at 500 uM at voltages from -20 to +30 mV after 3 hrs by whole-cell patch clamp technique; format: cell-based; summary of the method: as §1
[16] = biological target: Voltage-dependent T-type calcium channel subunit alpha-1G (Homo sapiens) (UniProt O43497); test: Inhibition of human recombinant Cav3.1 expressed in HEK-293 cell assessed as current density at 500 uM after 3 hrs by whole cell patch clamp technique; format: cell-based; settings: HEK293
Summary of the method: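 HEK-293 cells stably expressing CaV3.1a (no auxiliary subunits) were re-seeded on poly-L-lysine coverslips and recorded ~4 h later. Cells were incubated 3 h with 500 µM. Whole-cell current–voltage relationships were recorded at 22–24 °C, normalized to Cm; n = 5–6.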

Voltage-dependent T-type calcium channel subunit alpha-1G (Homo sapiens), sequence (O43497 whole entry): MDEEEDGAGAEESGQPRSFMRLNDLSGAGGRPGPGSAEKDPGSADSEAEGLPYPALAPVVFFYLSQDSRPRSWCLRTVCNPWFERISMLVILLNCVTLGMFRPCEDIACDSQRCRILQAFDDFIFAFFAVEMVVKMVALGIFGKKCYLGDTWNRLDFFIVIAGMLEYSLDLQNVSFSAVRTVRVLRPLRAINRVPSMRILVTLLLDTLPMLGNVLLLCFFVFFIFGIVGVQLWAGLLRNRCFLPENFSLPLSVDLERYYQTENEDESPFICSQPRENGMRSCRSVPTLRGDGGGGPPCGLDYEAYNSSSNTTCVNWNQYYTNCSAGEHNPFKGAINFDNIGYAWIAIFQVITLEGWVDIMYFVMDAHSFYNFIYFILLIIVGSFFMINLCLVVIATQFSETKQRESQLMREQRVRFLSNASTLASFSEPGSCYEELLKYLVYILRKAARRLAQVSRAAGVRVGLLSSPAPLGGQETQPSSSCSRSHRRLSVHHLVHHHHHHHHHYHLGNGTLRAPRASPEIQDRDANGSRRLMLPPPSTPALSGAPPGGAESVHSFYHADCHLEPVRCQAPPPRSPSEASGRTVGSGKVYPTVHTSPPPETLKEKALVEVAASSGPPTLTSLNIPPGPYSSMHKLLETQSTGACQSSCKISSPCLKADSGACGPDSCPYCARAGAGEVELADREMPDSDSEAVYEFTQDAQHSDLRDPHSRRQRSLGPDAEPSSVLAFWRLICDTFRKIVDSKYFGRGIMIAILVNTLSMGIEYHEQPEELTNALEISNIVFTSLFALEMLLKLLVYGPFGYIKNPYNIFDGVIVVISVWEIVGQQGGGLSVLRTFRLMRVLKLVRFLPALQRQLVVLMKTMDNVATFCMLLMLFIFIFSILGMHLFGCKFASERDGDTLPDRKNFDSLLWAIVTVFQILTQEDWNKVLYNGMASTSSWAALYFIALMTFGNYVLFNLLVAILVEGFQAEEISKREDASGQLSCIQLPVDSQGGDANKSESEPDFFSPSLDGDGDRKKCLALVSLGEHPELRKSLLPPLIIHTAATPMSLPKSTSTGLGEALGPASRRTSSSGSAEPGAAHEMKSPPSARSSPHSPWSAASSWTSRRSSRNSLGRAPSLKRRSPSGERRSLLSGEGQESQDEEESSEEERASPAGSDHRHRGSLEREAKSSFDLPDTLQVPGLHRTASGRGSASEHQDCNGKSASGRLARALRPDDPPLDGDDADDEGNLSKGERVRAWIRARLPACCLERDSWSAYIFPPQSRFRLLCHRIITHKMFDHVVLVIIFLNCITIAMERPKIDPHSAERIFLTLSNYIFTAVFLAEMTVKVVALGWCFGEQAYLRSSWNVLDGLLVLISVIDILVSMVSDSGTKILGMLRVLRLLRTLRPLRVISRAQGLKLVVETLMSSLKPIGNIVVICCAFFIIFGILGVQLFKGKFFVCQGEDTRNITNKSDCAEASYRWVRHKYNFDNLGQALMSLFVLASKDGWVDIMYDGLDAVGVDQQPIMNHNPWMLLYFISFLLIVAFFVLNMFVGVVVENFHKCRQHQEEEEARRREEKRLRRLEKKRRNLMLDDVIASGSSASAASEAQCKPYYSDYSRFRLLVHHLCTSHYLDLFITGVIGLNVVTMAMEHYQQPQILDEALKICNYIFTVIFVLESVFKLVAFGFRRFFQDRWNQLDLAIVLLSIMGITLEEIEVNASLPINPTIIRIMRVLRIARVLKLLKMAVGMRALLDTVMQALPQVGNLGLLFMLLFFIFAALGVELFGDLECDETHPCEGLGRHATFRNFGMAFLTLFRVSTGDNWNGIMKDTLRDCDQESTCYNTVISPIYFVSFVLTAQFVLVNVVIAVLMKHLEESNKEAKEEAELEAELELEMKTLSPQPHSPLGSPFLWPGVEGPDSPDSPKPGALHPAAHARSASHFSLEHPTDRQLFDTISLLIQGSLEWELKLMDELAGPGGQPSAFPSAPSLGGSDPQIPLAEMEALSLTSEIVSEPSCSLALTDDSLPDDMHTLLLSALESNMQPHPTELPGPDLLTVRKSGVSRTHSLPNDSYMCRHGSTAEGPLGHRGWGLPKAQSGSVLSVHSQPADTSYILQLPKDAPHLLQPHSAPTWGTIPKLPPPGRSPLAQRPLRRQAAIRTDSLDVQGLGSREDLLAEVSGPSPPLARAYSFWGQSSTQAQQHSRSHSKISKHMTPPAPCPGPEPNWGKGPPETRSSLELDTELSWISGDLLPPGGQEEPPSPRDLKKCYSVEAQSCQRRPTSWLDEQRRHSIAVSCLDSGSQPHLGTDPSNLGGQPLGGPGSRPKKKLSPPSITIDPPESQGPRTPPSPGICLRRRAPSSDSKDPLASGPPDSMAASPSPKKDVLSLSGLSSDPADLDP

inhibition [6]: Active | inhibition [10]: inactive | inhibition [16]: inactive
SMILES: Cl.NCC1C2CC3CC(C2)CC1(C(=O)O)C3 (stereo unspecified)
inhibition [1]: Active | Activity [2]: Non-toxic | inhibition [3]: Active | Activity [4]: Non-toxic | Activity [5]: Active | Activity [7]: Non-toxic | inhibition [8]: inactive | inhibition [9]: Active | inhibition [11]: 30% | Activity [12]: inactive | Activity [13]: Active | inhibition [14]: inactive | inhibition [15]: Active
